Among the data in ChEMBL document CHEMBL2407003, “Effects of (-)-epicatechin and derivatives on nitric oxide mediated induction of mitochondrial proteins” (Bioorg Med Chem Lett, 2013) are Activity and EC50 values, retold here.

The nature of experiment [1]: Upregulation of porin expression in BCAEC at EC50 after 48 hrs by Western blot analysis in presence of L-NAME. The class given is functional. The conditions noted are these: Bos taurus. A general note: A western blot detects proteins with antibodies after separation by electrophoresis.
For experiment [2], the target named is T1, Citrate synthase, mitochondrial (Bos taurus) (UniProt Q29RK1).
T1 sequence (whole entry): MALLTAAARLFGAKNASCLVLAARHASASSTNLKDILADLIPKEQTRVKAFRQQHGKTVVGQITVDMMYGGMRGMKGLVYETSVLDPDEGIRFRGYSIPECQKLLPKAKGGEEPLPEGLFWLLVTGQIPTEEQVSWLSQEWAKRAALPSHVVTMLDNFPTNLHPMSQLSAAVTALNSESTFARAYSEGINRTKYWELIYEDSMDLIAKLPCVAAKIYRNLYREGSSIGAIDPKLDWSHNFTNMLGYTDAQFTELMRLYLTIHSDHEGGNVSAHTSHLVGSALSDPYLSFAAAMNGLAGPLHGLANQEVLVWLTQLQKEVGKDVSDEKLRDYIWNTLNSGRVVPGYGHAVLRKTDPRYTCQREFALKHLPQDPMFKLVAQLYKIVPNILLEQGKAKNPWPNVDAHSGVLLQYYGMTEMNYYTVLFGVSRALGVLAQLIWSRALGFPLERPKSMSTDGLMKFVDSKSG
In words: Induction of citrate synthase activity in BCAEC at EC50 after 48 hrs in presence of L-NAME.

The nature of experiment [3]: Upregulation of mitochondrial complex-1 expression in BCAEC at EC50 after 48 hrs by Western blot analysis relative to control. In kind it is functional. The conditions noted are these: Bos taurus.
Experiment [4] can be described thus: Upregulation of porin expression in BCAEC at EC50 after 48 hrs by Western blot analysis. The class given is functional. The conditions noted are these: Bos taurus.
For experiment [5], the target named is T1, Citrate synthase, mitochondrial (Bos taurus). In words: Induction of citrate synthase activity in BCAEC at EC50 after 48 hrs relative to control.
A short description of experiment [6]: Upregulation of mitochondrial complex-2 expression in BCAEC at EC50 after 48 hrs by Western blot analysis in presence of L-NAME. In kind it is functional. The settings on record: Bos taurus.
A short description of experiment [7]: Upregulation of mitochondrial complex-1 expression in BCAEC at EC50 after 48 hrs by Western blot analysis in presence of L-NAME. In kind it is functional. The conditions noted are these: Bos taurus.
In the next experiment the target is T2, Nitric oxide synthase 3 (Bos taurus, UniProt P29473).
T2 sequence (P29473 whole entry): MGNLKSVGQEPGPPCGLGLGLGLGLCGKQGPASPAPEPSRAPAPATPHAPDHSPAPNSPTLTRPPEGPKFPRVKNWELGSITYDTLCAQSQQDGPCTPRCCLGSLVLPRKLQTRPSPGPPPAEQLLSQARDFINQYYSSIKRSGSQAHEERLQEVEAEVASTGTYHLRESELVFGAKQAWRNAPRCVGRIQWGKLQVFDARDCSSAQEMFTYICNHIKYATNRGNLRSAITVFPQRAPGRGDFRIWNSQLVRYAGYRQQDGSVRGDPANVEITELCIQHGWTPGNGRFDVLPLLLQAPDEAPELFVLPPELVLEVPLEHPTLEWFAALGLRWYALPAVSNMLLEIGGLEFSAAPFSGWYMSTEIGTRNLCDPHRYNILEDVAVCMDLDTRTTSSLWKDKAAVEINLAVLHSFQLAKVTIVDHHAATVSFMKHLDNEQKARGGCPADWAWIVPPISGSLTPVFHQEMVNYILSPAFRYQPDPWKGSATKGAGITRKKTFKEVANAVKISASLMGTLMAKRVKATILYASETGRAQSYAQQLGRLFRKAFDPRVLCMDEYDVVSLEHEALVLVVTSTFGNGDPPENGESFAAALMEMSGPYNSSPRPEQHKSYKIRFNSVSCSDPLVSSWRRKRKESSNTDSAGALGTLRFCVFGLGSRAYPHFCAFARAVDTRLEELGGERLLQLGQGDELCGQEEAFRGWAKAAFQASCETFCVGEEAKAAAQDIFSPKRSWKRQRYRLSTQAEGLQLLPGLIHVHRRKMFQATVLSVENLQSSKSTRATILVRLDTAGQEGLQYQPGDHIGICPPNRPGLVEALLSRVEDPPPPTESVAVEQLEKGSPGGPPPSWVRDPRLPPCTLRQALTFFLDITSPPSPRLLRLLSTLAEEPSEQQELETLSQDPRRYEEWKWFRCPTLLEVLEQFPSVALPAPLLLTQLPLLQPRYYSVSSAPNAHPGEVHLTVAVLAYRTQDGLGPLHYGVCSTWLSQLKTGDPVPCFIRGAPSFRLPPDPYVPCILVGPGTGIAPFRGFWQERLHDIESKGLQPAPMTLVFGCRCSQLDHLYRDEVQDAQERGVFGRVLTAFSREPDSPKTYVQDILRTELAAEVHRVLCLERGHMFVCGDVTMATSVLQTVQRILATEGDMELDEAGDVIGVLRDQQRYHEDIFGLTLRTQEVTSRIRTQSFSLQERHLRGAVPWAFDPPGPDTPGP
In words: Activation of eNOS in BCAEC assessed as increase in nitric oxide level after 10 mins by fluorometric analysis. In a few lines: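 Bovine coronary artery endothelial cells, in triplicate, were exposed to a range of concentrations of each compound. Medium was collected 10 min after treatment, and NO was quantified as nitrite/nitrate with a commercial kit. Sigmoidal concentration-response curves were fitted to the triplicate means to give EC50.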

Experiment [8] can be described thus: Upregulation of mitofilin expression in BCAEC at EC50 after 48 hrs by Western blot analysis in presence of L-NAME. In kind it is functional. The conditions noted are these: Bos taurus.
Experiment [9] in a line: Upregulation of mitochondrial complex-2 expression in BCAEC at EC50 after 48 hrs by Western blot analysis relative to control. The class given is functional. The settings on record: Bos taurus.
A short description of experiment [10]: Upregulation of TFAM expression in BCAEC at EC50 after 48 hrs by Western blot analysis. The class given is functional. The settings on record: Bos taurus.
Experiment [11] in a line: Upregulation of TFAM expression in BCAEC at EC50 after 48 hrs by Western blot analysis in presence of L-NAME. The conditions noted are these: Bos taurus. The class given is functional.
A short description of experiment [12]: Upregulation of mitochondrial complex-1 expression in BCAEC at 100 nmol/L after 48 hrs by Western blot analysis. In kind it is functional. The settings on record: Bos taurus.
Experiment [13] is described as follows: Upregulation of mitofilin expression in BCAEC at EC50 after 48 hrs by Western blot analysis. The class given is functional. The settings on record: Bos taurus.
The nature of experiment [14]: Upregulation of mitochondrial complex-1 expression in BCAEC at 0.01 nmol/L after 48 hrs by Western blot analysis. The conditions noted are these: Bos taurus. In kind it is functional.

Calls of active or inactive are those of the source. No cut-off for these calls is given here.

For orientation: EC50 means the midpoint of the concentration-response curve. On to `CCOc1cc([C@H]2Oc3cc(O)cc(O)c3C[C@H]2O)ccc1O`, for which the outcome in experiment [1], in [2], in experiment [3], in experiment [6], in experiment [7] and in [8] was inactive. In experiment [4], the outcome was Active. In experiment [5], this compound yielded an Activity of 30%. For the same compound, the EC50 at Nitric oxide synthase 3 stood at 1 nM.
Consider `Oc1cc(O)c2c(c1)O[C@H](c1ccc(O)c(O)c1)[C@H](O)C2` [(-)-EPICATECHIN], for which the outcome in experiment [1], in [2], in experiment [4], in experiment [11], in [6] and in experiment [7] was inactive. Further, the outcome in [8] was inactive. In addition, the Activity in [3] is 20%; in [9], 25%; in experiment [5], 30%. Further, the outcome in [10], in experiment [12] and in [13] was Active. Also, at Nitric oxide synthase 3, the EC50 worked out at 2 nM.
Turning to `CC(=O)Oc1cc(OC(C)=O)c2c(c1)O[C@H](c1ccc(OC(C)=O)c(OC(C)=O)c1)[C@H](OC(C)=O)C2` [EPICATECHIN PENTAACETATE], the result in [1], in [2], in experiment [11], in experiment [6], in [7] and in [8] was inactive. Moreover, the figures for the Activity in [3], in experiment [9] and in [5] were 60%, 25% and 30%, respectively. The outcome in [10], in [4], in [14] and in experiment [13] was Active. At Nitric oxide synthase 3, the EC50 is 0.006 nM.
